Results: ChEMBL document CHEMBL1154598, “7-Hydroxy-benzopyran-4-one derivatives: a novel pharmacophore of peroxisome proliferator-activated receptor alpha and -gamma (PPARalpha and gamma) dual agonists” (J Med Chem, 2009)
Calls of active or inactive are those of the source. The calls are words filed in the database; no cut-off is given here.

What was measured:
[1] = biological target: T1, Peroxisome proliferator-activated receptor gamma (Homo sapiens) (UniProt P37231); test: Agonist activity at human PPARgamma expressed in HEK293 cells co-transfected with PPRE assessed as beta-galactosidase signal at 25 uM after 48 hrs by reporter gene assay relative to control; type: functional, cell-based
T1 sequence (whole entry): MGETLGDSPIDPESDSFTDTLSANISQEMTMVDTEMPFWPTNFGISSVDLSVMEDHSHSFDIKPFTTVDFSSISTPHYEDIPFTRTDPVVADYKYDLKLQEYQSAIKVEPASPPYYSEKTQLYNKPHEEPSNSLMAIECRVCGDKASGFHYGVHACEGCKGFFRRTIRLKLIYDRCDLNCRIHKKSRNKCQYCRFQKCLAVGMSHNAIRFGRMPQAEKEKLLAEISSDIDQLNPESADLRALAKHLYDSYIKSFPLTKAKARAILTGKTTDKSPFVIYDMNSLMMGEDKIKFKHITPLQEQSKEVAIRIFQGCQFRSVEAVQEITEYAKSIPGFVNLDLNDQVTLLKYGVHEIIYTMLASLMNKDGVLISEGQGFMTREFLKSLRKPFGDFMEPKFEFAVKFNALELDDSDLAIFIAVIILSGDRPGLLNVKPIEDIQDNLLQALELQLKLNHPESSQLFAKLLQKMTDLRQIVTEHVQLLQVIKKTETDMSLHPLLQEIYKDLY
Method in brief: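 HEK293 cells were transfected with FuGENE 6 using a PPRE-luciferase reporter, pSG5-hPPARγ1 and a β-galactosidase control plasmid. After 24 h they were replated at 5 × 10⁴ cells/well, attached overnight, then treated for 48 h with 0.1% DMSO as vehicle. Luciferase was read, normalized to the β-gal signal and reported as fold activation over vehicle. Mean of two experiments in triplicate.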

[2] = biological target: T2, Peroxisome proliferator-activated receptor alpha (Homo sapiens) (UniProt Q07869); test: Agonist activity at human PPARalpha expressed in HEK293 cells co-transfected with PPRE assessed as beta-galactosidase signal at 25 uM after 48 hrs by reporter gene assay relative to control; type: functional, cell-based
T2 sequence (whole entry): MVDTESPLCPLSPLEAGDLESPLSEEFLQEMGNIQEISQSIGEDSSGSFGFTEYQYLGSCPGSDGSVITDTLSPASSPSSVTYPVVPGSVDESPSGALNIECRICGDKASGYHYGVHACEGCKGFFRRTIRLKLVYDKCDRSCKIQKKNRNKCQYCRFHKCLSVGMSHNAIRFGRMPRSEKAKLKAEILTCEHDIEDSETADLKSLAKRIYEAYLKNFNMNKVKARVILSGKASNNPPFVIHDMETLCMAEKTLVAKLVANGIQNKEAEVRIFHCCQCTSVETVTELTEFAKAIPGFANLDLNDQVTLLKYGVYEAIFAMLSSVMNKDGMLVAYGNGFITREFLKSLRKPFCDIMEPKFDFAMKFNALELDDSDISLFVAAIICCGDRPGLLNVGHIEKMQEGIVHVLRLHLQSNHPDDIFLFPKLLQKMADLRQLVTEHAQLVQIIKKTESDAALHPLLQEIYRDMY
Method in brief: (§1)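 Human PPARα transactivation in HEK293 cells grown in DMEM/F-12 with 10% heat-inactivated FBS. Cells were transfected with FuGENE 6 using a PPRE-luciferase reporter, pBI-G-hPPARα and a β-galactosidase control plasmid. After 24 h they were replated at 5 × 10⁴ cells/well, attached overnight, then dosed for 48 h with 0.1% DMSO as vehicle. Luciferase was normalized to β-gal and expressed as fold over vehicle. Two experiments, each in triplicate.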

[3] = biological target: T2, Peroxisome proliferator-activated receptor alpha (Homo sapiens); test: Agonist activity at human PPARalpha expressed in HEK293 cells co-transfected with PPRE assessed as beta-galactosidase signal at 40 uM after 48 hrs by reporter gene assay relative to control; type: functional, cell-based; method in brief: as §1
[4] = biological target: T1, Peroxisome proliferator-activated receptor gamma (Homo sapiens); test: Agonist activity at PPARgamma expressed in mouse RAW264.7 cells assessed as beta-galactosidase signal at 10 uM by reporter gene assay relative to control; type: functional, cell-based
[5] = biological target: T3, Peroxisome proliferator-activated receptor gamma (Homo sapiens, UniProt P37231); test: Agonist activity at human PPARgamma assessed as luciferase activity by transactivation assay; type: functional
T3 sequence (P37231 whole entry): T1 sequence (whole entry)
Method in brief: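 Transiently transfected HEK293 (PPRE-luciferase reporter plus pSG5-hPPARγ1 and β-gal control), compound exposure 48 h. EC50 is the ligand concentration giving half-maximal fold induction of β-gal-normalized luciferase, fitted by nonlinear regression. Means of three experiments.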

[6] = biological target: T4, Peroxisome proliferator-activated receptor alpha (Homo sapiens, UniProt Q07869); test: Agonist activity at human PPARalpha assessed as luciferase activity by transactivation assay; type: functional
T4 sequence (Q07869 whole entry): T2 sequence (whole entry)

[7] = Cytotoxicity against HEK293 cells assessed as viable cells at 10 uM after 48 hrs by aqueous one solution cell proliferation assay relative to control; type: cell-based; conditions: human, read-out: Activity
Method in brief: (§2)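 HEK293 cells were seeded overnight, then exposed to 0–100 μM compound for 48 h at 37 °C in 5% CO₂. MTS reagent was added for a further 2 h and absorbance read at 490 nm. Viability is given as % relative to DMSO vehicle control. Two experiments, each in quadruplicate.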

[8] = Cytotoxicity against HEK293 cells assessed as viable cells at 100 uM after 48 hrs by aqueous one solution cell proliferation assay relative to control; type: cell-based; conditions: human, read-out: Activity; method in brief: as §2
[9] = Cytotoxicity against HEK293 cells assessed as viable cells at 50 uM after 48 hrs by aqueous one solution cell proliferation assay relative to control; type: cell-based; conditions: human, read-out: Activity; method in brief: as §2

| SMILES | fold change (FC) [1] | fold change (FC) [2] | fold change (FC) [3] | further results |
| --- | --- | --- | --- | --- |
| O=c1c(-c2ccc(O)cc2)coc2cc(O)c(O)cc12 | 4.4 | 1.8 | 4 |  |
| O=c1c(-c2ccc(O)cc2)coc2cc(O)cc(O)c12 | 3.4 |  |  |  |
| O=c1c(-c2ccc(O)cc2)coc2cc(O)ccc12 | 9.6 | 6.2 | 13.4 |  |
| O=c1c(-c2cccc(OCc3ccccc3)c2)coc2cc(O)ccc12 |  |  |  | Activity [1]: inactive |
| Oc1ccc(-c2n[nH]c(C(F)(F)F)c2-c2ccc(F)cc2)c(O)c1 | 3.9 |  |  |  |
| O=c1cc(-c2ccc(O)cc2)oc2cc(O)cc(O)c12 | 5.4 | 2 | 2.3 | fold change (FC) [4]: 8.13 |
| O=c1c(-c2ccc3c(c2)OCCO3)coc2cc(OC3CCCCO3)ccc12 (stereo not drawn) | 2 | 2.5 | 3.3 |  |
| O=C1C[C@@H](c2ccc(O)cc2)Oc2cc(O)cc(O)c21 | 1.7 | 1.2 | 1.7 |  |
| O=c1cc(-c2ccccc2O)oc2cc(O)ccc12 | 6.8 | 3.6 | 4.9 |  |
| O=c1c(-c2ccc(Cl)cc2)coc2cc(O)ccc12 | 2.6 |  |  |  |
| COc1ccc(-c2cc(=O)c3c(O)cc(O)cc3o2)cc1O | 7.3 | 2.8 | 3.8 |  |
| Cc1[nH]nc(-c2ccc(O)cc2O)c1-c1ccc(F)cc1 | 5.3 |  |  |  |
| COc1ccc(/C=C/C(=O)c2ccc(O)cc2O)cc1 | 2.6 |  |  |  |
| COc1cccc(/C=C/C(=O)c2ccc(O)cc2O)c1 | 2.1 |  |  |  |
| COc1cccc(-c2coc3cc(O)ccc3c2=O)c1 | 57.5 | 16.5 | 43 | EC50 [5]: 22.3 µM; EC50 [6]: 23.1 µM; viability at 48 h, 10 µM [7]: > 90%; viability at 48 h, 100 µM [8]: > 60%; viability at 48 h, 50 µM [9]: > 67% |
| COc1cc(-c2coc3cc(O)ccc3c2=O)cc(OC)c1OC |  |  |  | Activity [1]: inactive |
| O=c1c(-c2cc(O)cc(O)c2)coc2cc(O)ccc12 | 7.4 |  |  |  |
| O=c1c(O)c(-c2ccc(O)cc2)oc2cc(O)cc(O)c12 | 3.5 | 1.8 | 2.6 | fold change (FC) [4]: 7.6 |
| O=c1c(-c2ccc(F)cc2F)coc2cc(O)ccc12 | 13.8 |  |  |  |
| COc1ccc(-c2c(-c3ccc(O)cc3O)n[nH]c2C)cc1 | 2.2 |  |  |  |

| SMILES | fold change (FC) [1] | fold change (FC) [2] | fold change (FC) [3] | further results |
| --- | --- | --- | --- | --- |
| O=c1c(-c2ccc(C(F)(F)F)cc2)coc2cc(O)ccc12 | 4.4 |  |  |  |
| CCc1cc2c(=O)c(-c3ccc4c(c3)OCO4)c(C)oc2cc1O | 5.3 |  |  |  |
| O=c1cc(-c2ccc(O)cc2)oc2cccc(O)c12 | 8.9 | 2.4 | 3.7 |  |
| COc1ccccc1-c1coc2cc(O)ccc2c1=O | 1.6 |  |  |  |
| Oc1ccc(-c2n[nH]cc2-c2ccc3c(c2)OCO3)c(O)c1 |  |  |  | Activity [1]: inactive |
| COc1ccc([C@@H]2CC(=O)c3c(O)cc(O)cc3O2)cc1O | 3.8 | 1.9 | 2 |  |
| O=c1cc(-c2cccc(O)c2)oc2cc(O)ccc12 | 6.3 | 8.2 | 14.8 |  |
| COc1ccc2c(=O)c(-c3ccc4c(c3)OCO4)coc2c1 | 25.2 | 2.2 | 2.4 |  |
| O=c1cc(-c2ccc(O)c(O)c2)oc2ccccc12 | 5 | 2.8 | 7.7 |  |
| COc1cc(-c2cc(=O)c3c(O)cc(O)cc3o2)ccc1O | 2.2 | 1.1 | 1.3 |  |
| O=c1cc(-c2ccc(O)cc2)oc2cc(O)ccc12 | 5 | 1.5 | 2.6 |  |
| O=c1c(-c2cccc(F)c2)coc2cc(O)ccc12 | 4.1 |  |  |  |
| COc1c(F)cc(F)cc1-c1coc2cc(O)ccc2c1=O | 7.5 |  |  |  |
| O=c1c(-c2ccc(O)c(O)c2)coc2cc(O)ccc12 | 7.5 |  |  |  |
| O=c1c(-c2ccc3c(c2)OCCO3)coc2cc(O)ccc12 | 11.3 |  |  |  |
| O=c1cc(-c2ccccc2)oc2cc(O)cc(O)c12 | 4 | 3.4 | 5.3 | fold change (FC) [4]: 5.6 |
| Oc1ccc(-c2n[nH]cc2-c2ccc(F)cc2)c(O)c1 | 1.7 |  |  |  |
| CCc1cc2c(=O)c(-c3ccc4c(c3)OCO4)c(C(F)(F)F)oc2cc1O |  |  |  | Activity [1]: inactive |
| CCc1cc2c(=O)c(-c3ccc4c(c3)OCO4)coc2cc1O | 12.7 |  |  |  |
| COc1cc(OC)cc(-c2coc3cc(O)ccc3c2=O)c1 | 116 | 4.8 | 25.3 | EC50 [5]: 18.9 µM; EC50 [6]: 24.6 µM; viability at 48 h, 10 µM [7]: > 80%; viability at 48 h, 50 µM [9]: > 67% |

| SMILES | fold change (FC) [1] | fold change (FC) [2] | fold change (FC) [3] | further results |
| --- | --- | --- | --- | --- |
| COc1ccc(-c2coc3cc(O)ccc3c2=O)c(OC)n1 |  |  |  | Activity [1]: inactive |
| COc1ccc(/C=C/C(=O)c2ccc(O)cc2O)cc1OC | 3.5 |  |  |  |
| O=c1c(-c2ccc(F)cc2)coc2cc(O)ccc12 | 148 | 8.6 | 28.7 | EC50 [5]: 15.4 µM; EC50 [6]: 33.1 µM; viability at 48 h, 50 µM [9]: > 67% |
| COc1cc(-c2oc3cc(O)cc(O)c3c(=O)c2O)cc(OC)c1O | 1.2 |  |  |  |
| CN(CCOc1ccc(CC2SC(=O)NC2=O)cc1)c1ccccn1 (stereo not drawn) [ROSIGLITAZONE] |  |  |  | viability at 48 h, 100 µM [8]: 46% |
| CN(CCOc1ccc(C[C@H](Nc2ccccc2C(=O)c2ccccc2)C(=O)O)cc1)c1ccccn1 |  |  |  | viability at 48 h, 100 µM [8]: 33% |
| COc1ccc(-c2coc3cc(O)ccc3c2=O)cc1OC | 10.5 |  |  |  |
| O=c1c(-c2cc(F)c(F)c(F)c2)coc2cc(O)ccc12 | 1.4 |  |  |  |
| O=C(/C=C/c1ccc(O)cc1)c1ccc(O)cc1O | 1.3 |  |  |  |
| O=c1c(O)c(-c2ccc(O)c(O)c2)oc2cc(O)cc(O)c12 | 1.3 |  |  |  |
| COc1ccccc1/C=C/C(=O)c1ccc(O)cc1O | 1.1 |  |  |  |
| COc1ccc(-c2oc3cc(O)ccc3c(=O)c2O)cc1OC | 2.4 |  |  |  |
| O=c1c(-c2ccc3c(c2)OCO3)coc2cc(OC3CCCCO3)ccc12 (stereo not drawn) | 9.4 |  |  |  |
| CCc1cc2c(=O)c(-c3ccc4c(c3)OCO4)c(C)oc2cc1OCC(=O)O | 2.3 |  |  |  |
| COc1cc(-c2coc3cc(OC4CCCCO4)ccc3c2=O)cc(OC)c1OC (stereo not drawn) | 2.3 |  |  |  |
| COc1ccc(-c2coc3cc(O)ccc3c2=O)cc1 | 12.8 | 7.5 | 7.8 |  |
| O=c1cc(-c2ccc(O)cc2)oc2ccc(O)cc12 | 5 | 2.6 | 3.5 |  |
| O=c1c(-c2cccc(OC(F)(F)F)c2)coc2cc(O)ccc12 | 2.1 |  |  |  |
| COc1ccc(-c2cc(=O)c3c(O)cc(O)cc3o2)cc1 | 7.7 | 2.3 | 5.2 |  |
